Results gathered from unrelated publications.
Each line is one published result; the experiments were not run side by side.
Target: NAD-dependent protein deacetylase sirtuin-1 (SIRT1, Homo sapiens, UniProt Q96EB6)
Effect on: enzyme activity
Action: inhibitor
Sequence (Q96EB6 193-741, as in one of the studies): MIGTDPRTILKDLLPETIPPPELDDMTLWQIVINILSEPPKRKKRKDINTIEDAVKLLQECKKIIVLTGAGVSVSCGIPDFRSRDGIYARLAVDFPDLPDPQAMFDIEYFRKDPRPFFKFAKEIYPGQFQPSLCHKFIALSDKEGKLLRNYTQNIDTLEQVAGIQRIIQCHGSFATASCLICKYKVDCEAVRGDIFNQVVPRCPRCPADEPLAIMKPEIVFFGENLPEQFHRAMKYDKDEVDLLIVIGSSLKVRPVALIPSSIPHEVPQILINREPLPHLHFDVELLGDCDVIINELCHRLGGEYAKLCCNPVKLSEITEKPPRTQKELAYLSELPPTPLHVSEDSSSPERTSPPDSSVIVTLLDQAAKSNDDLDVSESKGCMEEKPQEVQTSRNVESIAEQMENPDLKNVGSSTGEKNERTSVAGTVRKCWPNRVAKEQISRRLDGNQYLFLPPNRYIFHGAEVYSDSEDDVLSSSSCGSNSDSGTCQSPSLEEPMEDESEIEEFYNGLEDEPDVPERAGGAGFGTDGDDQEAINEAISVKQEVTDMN

Cc1ccc(C(=O)Nc2ccc(S(=O)(=O)O)c3cc(S(=O)(=O)O)cc(S(=O)(=O)O)c23)cc1NC(=O)c1cccc(NC(=O)Nc2cccc(C(=O)Nc3cc(C(=O)Nc4ccc(S(=O)(=O)O)c5cc(S(=O)(=O)O)cc(S(=O)(=O)O)c45)ccc3C)c2)c1 — inhibition (10 µM): 74%
NC(=O)CCNC(=S)NCCCC[C@H](NS(=O)(=O)c1cccc(F)c1)C(=O)N[C@@H](Cc1c[nH]c2ccccc12)C(=O)NC1CCC1 — inhibition (10 µM): 3%
CCCCCCCCCCCCNC(=S)NCCCC[C@H](NC(=O)OCc1ccccc1)C(=O)N[C@@H](Cc1c[nH]c2ccccc12)C(=O)N[C@@H](CCCNC(=N)N)C(N)=O — inhibition (1 µM): 52%
CCCCCC1CC(=O)c2ccc(F)cc2O1 (stereo not shown) — inhibition (fluorescence; 200 µM): 3.8%
O=C(NC1CCC1)[C@H](Cc1c[nH]c2ccccc12)NC(=O)[C@H](CCCCNC(=S)NCCc1nnn[nH]1)NS(=O)(=O)c1cccc(F)c1 — inhibition (10 µM): 17%
CCCCCC1C=Cc2cc(Cl)cc(Br)c2O1 (stereo not shown) — inhibition (fluorescence; 200 µM): 7.1%
O=C(NC1CCC1)[C@H](Cc1c[nH]c2ccccc12)NC(=O)[C@H](CCCCNC(=S)NCc1n[nH]c(=S)o1)NS(=O)(=O)c1cccc(F)c1 — inhibition (30 µM): 37%
CCCCC[C@@H]1CC(=O)c2cc(Cl)cc(Br)c2O1 — inhibition (fluorescence; 200 µM): 5.3%
CC(=S)NCCCC[C@H](NC(=O)OCc1ccccc1)C(=O)N[C@@H](Cc1c[nH]c2ccccc12)C(=O)N[C@@H](CCC(=O)O)C(N)=O — inhibition (1 µM): 83%
Ic1cccc2cnccc12 — inhibition (10 µM): 2%
